Test results: ChEMBL document CHEMBL4680165, “β-Lactams with antiproliferative and antiapoptotic activity in breast and chemoresistant colon cancer cells” (Eur J Med Chem, 2020)
Calls of active or inactive are those of the source. The rule behind the calls is not given here.

Legend:
[1] = test system: MCF7; test: Antiproliferative activity against human MCF7 cells assessed as reduction in cell viability after 72 hrs by alamar blue assay; assay type: functional, cell-based; conditions: MCF7, 72 h
How it was run: (§1)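 Cells seeded at 5 x 10^3/well (MCF-7) or 1 x 10^4/well (HT-29, HEK-293T) and treated after 24 h with serial dilutions (0.001-100 µM) in 1% v/v ethanol vehicle. Alamar Blue 10% v/v added at 72 h, then 3-5 h at 37 °C in the dark; fluorescence ex 530/em 590 nm. Viability relative to vehicle; IC50 from dose-response curves; mean of three experiments in triplicate.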

[2] = Selectivity index, ratio of IC50 for human MCF7 cells to IC50 for human HT-29 cells assessed as reduction in cell viability after 72 hrs by alamar blue assay; assay type: functional
[3] = test system: HT-29; test: Antiproliferative activity against human HT-29 cells assessed as reduction in cell viability after 72 hrs by alamar blue assay; assay type: functional, cell-based; conditions: HT-29, 72 h; how it was run: as §1
[4] = test system: HT-29; test: Antiangiogenic activity in human HT29 cells assessed as reduction in IL-1beta secretion at 5 uM after 24 hrs by ELISA; assay type: functional, cell-based
How it was run: (§2)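 HT-29 cells at 5 x 10^4 per well, cultured 24 h and then exposed to 5 µM compound. Conditioned medium collected on ice and stored at -80 °C. Cytokines and angiogenic, vascular-injury and chemokine factors measured by multiplex panels with overnight supernatant incubation (Angiogenesis Panel 1 and Vascular Injury Panel 2 same day). Medium undiluted except 1:4 for Vascular Injury Panel 2. Secretion normalised to lysate protein by BCA.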

[5] = test system: HT-29; test: Antiangiogenic activity in human HT-29 cells assessed as increase in IL-1RA secretion at 5 uM after 24 hrs by ELISA; assay type: functional, cell-based; how it was run: as §2
[6] = test system: HT-29; test: Antiangiogenic activity in human HT29 cells assessed as reduction in VEGF secretion at 5 uM after 24 hrs by ELISA; assay type: functional, cell-based; how it was run: as §2
[7] = test system: HT-29; test: Antiangiogenic activity in human HT29 cells assessed as reduction in IL-1alpha secretion at 5 uM after 24 hrs by ELISA; assay type: functional, cell-based; how it was run: as §2
[8] = test system: HT-29; test: Potency index, ratio of CA-4 IC50 to test compound IC50 for human HT-29 cells; assay type: functional
[9] = organism: Bos taurus; test: Inhibition of bovine brain tubulin polymerization at 10 uM measured at 30 sec interval for 30 mins in presence of GTP by turbidimetry-based spectrophotometric method

COc1ccc([C@H]2[C@H](O)C(=O)N2c2cc(OC)c(OC)c(OC)c2)cc1C
IC50 [1]: 5 nM
Ratio IC50 [2]: 0.71
IC50 [3]: 7 nM
Activity [4]: inactive
Activity [5]: Active
Activity [6]: inactive
Activity [7]: inactive
Ratio IC50 [8]: 600
inhibition [9]: Active
